Beta2AR agonist: beta2AR agonists driving receptor internalization, primary screen, cell-based, FAP fluorogen, flow cytometry | Beta-2 adrenergic receptor (Homo sapiens), P07550 | Am2.2-beta2AR cells | response, % (test concentration not listed) | hit rate 0.43% among 340,000;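 active means response above a set limit, near 3 SD of response in nonfluorescent compounds, cut at about 42% in these data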
Target sequence (P07550 whole entry, looked up): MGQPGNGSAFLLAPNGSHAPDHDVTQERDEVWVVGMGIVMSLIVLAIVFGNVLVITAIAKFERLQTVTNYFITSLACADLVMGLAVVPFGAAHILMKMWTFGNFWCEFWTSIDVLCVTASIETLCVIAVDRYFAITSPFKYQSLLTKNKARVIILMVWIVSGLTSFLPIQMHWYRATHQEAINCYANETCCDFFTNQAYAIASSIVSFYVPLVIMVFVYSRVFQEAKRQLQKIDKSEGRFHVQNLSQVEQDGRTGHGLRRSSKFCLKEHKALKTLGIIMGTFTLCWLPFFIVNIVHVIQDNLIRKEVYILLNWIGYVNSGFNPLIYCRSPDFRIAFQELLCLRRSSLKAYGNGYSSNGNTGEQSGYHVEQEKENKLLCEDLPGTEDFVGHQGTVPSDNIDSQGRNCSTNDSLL
m5-HT2A agonist: mouse Htr2a agonists via beta-arrestin recruitment, primary screen, cell-based, luminescence; 5-hydroxytryptamine receptor 2A (Mus musculus), P35363; CHO-K1 mHTR2A beta-arrestin complementation; percent of 30 µM serotonin response; activation, % at 7.6 µM; hit rate 0.66% among 360,000; AID 624169, 2012;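 active means activation above a run cutoff, the mean activation of all tested compounds plus 3 SD, cut at about 14% in these data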;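 further: 0% = plate median of compound wells and 100% = 30 µM serotonin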
TAAR1 agonist: human TAAR1 agonists, primary screen, Fluo-8 calcium fluorescence, CHO RD-HGA16 cells | Trace amine-associated receptor 1 (Homo sapiens), Q96RJ0 | vehicle wells 0%, saturating PEA agonist 100% | activation, % at 3 µM | hit rate 0.99% among 360,000 | AID 624467, 2012;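 active means activation above the mean activation of all test compounds in the run plus 3 SD, cut at about 38% in these data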
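Test system: RD-HGA16 (CHO) cells co-expressing Gα16 and hTAAR1 | Doses: Single dose, 3 µM | Schedule: 17-24 h seeding, 75 min 37 °C dye, 30 min RT | Evaluation: % activation from peak over basal fluorescence ratio, DMSO-to-PEA scaled | Technique: Kinetic Fluo-8 calcium fluorescence | Benchmarks: Low control DMSO, high control PEA (EC100)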
MC4R ag barr: MC4R agonists recruiting beta-arrestin, primary screen, cell-based, luminescence, agonist arm of biased-ligand search. Melanocortin receptor 4 (Homo sapiens), P32245. U2OS MC4R beta-arrestin complementation; percent of melanotan II response, DMSO zero. activation, % at 8.9 µM. hit rate 0.98% among 360,000. AID 540308, 2011;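 active means activation above a per-plate cutoff, the mean activation of sample wells on that plate plus 3 SD, cut at about 8% in these data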
TAAR1 antag: human TAAR1 antagonists, primary screen, Fluo-8 calcium fluorescence, CHO RD-HGA16 cells; Trace amine-associated receptor 1 (Homo sapiens), Q96RJ0; antagonist; inhibition, % at 3 µM; hit rate 1.5% among 360,000; AID 624466, 2012;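 active means inhibition above a per-plate cutoff, the mean inhibition of test compounds on that plate plus 3 SD, cut at about 49% in these data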;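 further: 0% = DMSO plus EC80 beta-PEA response and 100% = DMSO alone without agonist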
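Test system: CHO RD-HGA16 cells bearing hTAAR1 | Reagent: β-PEA, EC80 | Compound dosing: 3 µM, single point | Schedule: Dye loading 75 min at 37 °C, then 30 min room temperature | Signal: Calcium fluorescence with Fluo-8 | Evaluation: Percent inhibition of PEA-evoked calcium signal, max/basal emission ratio | Control set: DMSO-only wells and EC80 β-PEA-stimulated wells | Repeats: Singlicate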
MC4R antagonist: MC4R antagonists of cAMP signaling, primary screen, cell-based, TR-FRET, antagonist arm of biased-ligand search; Melanocortin receptor 4 (Homo sapiens), P32245; MC4R-expressing cells, MTII-stimulated cAMP, LANCE TR-FRET; inhibition, % at 6.5 µM; hit rate 0.48% among 360,000;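 active means inhibition above its plate's cutoff, the mean of tested wells on that plate plus 3 SD, cut at about 29% in these data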;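 further: 0% = Melanotan II alone and 100% = Melanotan II plus saturating MCL0020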
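Material – human MC4R-expressing U2OS cells · Repeats – no replicates · Detection – TR-FRET with Eu-cAMP and labeled anti-cAMP, 671 nm · Times – compound 30 min, challenge 1 h, detection 1 h · Compound – single nominal compound dose of 6.5 µM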
* = called active by the depositor; . = not tested or not shown; ! = a repeat was not active. Sampled rows, rich in hits. Any-hit rate of the full collection: about 4.3%.

SMILES | Beta2AR agonist | m5-HT2A agonist | TAAR1 agonist | MC4R ag barr | TAAR1 antag | MC4R antagonist
CCOc1cc(NCc2ccccc2)c2ncn(C(C)C)c2c1 | -3 | -1 | 44* | 0 | -6 | -5
O=[N+]([O-])/C=C/c1c(OCc2ccccc2)ccc2ccccc12 | 89* | -10 | . | 2 | . | 12
C=CCn1c(=O)c2ccccc2n2c(SCC(=O)/C(C#N)=C(\C)N)nnc12 | 65*! | -2 | 1 | -2 | -7 | -3
CS(=O)(=O)c1nc(-c2ccccc2)cc(-c2ccccc2)c1C#N | 7 | 2 | . | -2 | . | 30*
C=CCN(CC=C)C[C@@H]1CSCCS(=O)(=O)N1 | . | . | 2 | . | 4 | .
O=C(Cc1ccc(Br)cc1)Nc1ccc2[nH]ncc2c1 | -2 | -5 | -1 | 0 | -6 | 7
C(=C\c1ccccc1)/C=N/Nc1nc(N2CCCCC2)nc(N2CCCCC2)n1 | 5 | 0 | 13 | 5 | -3 | 0
Cc1cccc(OCC(=O)NCC(=O)N/N=C/c2c(C)[nH]c3ccccc23)c1 | 8 | -2 | 8 | -1 | 52* | -16
COc1ccc(C(=O)Oc2ccc(C)cc2)cc1S(=O)(=O)N1CCOCC1 | . | -8 | 8 | 0 | -7 | 7
CCOc1cc(CNCCO)cc(Br)c1OCc1ccccc1Cl | 31 | -7 | 46* | 1 | 18 | -3
COc1ccc(N2CCN(C(=O)CSc3nnc4n3C(C)(C)Cc3ccccc3-4)CC2)cc1 | -1 | 3 | 7 | -1 | -11 | -4
COc1cccc(-c2cccc(-c3nc(C(=O)NCCCN4CCOCC4)cc4c3[C@H](CCO)N(S(=O)C(C)(C)C)C4)c2)c1 (some centres not stated) | . | 1 | 21 | . | 52* | .
COc1ccc(S(=O)(=O)N2CCCCCC2)cc1NC(=O)c1ccccc1 | 0 | 0 | 0 | -1 | 0 | 3
COC(=O)C1=C(C)N(C)C(=NCc2ccc(C(F)(F)F)cc2)NC1c1cccc(F)c1 (configuration not stated) | . | . | 21 | . | 14 | .
CC1C(=O)N(Cc2cn(CCC3OCCO3)nn2)CCS(=O)(=O)N1Cc1ccc(-c2ccc(Cl)cc2)cc1 (configuration not stated) | . | 3 | 15 | -2 | 52* | 4
CSc1cccc(NC(=O)c2nnn(CC(=O)Nc3cc(C)cc(C)c3)c2N)c1 | -14 | 7 | 1 | 3 | -7 | -2
O=C(CS(=O)(=O)c1ccc(F)cc1)Nc1nnc(-c2ccccc2Cl)o1 | -1 | -3 | 2 | -3 | 2 | 6
CC(O)COc1ccc(/C(=N/O)c2ccccc2)cc1 (configuration not stated) | 4 | 3 | 38* | 0 | -16 | 0
CSc1ccc(/C=C/C(=O)OCC(=O)NC2CCCC2)cc1 | . | -11 | 3 | 2 | -17 | 9
OCCNc1ncnc2c1nnn2Cc1ccccc1 | 3 | 1 | 2 | -1 | -17 | -1
O=[N+]([O-])c1cc(S(=O)(=O)Nc2cccc(C(F)(F)F)c2)ccc1-n1nnc2ccccc21 | -1 | 4 | 4 | 1 | 9 | -1
CCOC(=O)c1c(C)[nH]c(C(=O)CSc2ccccc2)c1C | -3 | 3 | 5 | 8.4* | -3 | -5
COc1ccccc1Nc1nc(-c2c(C)[nH]c3ccccc23)cs1 | -1 | 0 | 1 | 1 | 1 | 7
Cc1cc(C)n(-c2ccc(C(=O)Nc3ccc(S(=O)(=O)NCc4ccco4)cc3)cc2)n1 | 13 | -4 | 15 | -2 | 62* | 13
Cc1ccc(C(=O)Nc2ccc([N+](=O)[O-])cn2)o1 | 1 | 0 | 4 | -3 | -17 | 4
SMILES | Beta2AR agonist | m5-HT2A agonist | TAAR1 agonist | MC4R ag barr | TAAR1 antag | MC4R antagonist
Cc1ccc(S(=O)(=O)N2CCOCC2)cc1NC(=O)CNCc1ccc(Cl)cc1Cl | 2 | -1 | 21 | -2 | 59* | 8
CC(C)C[C@@H]1COc2cccc(N3CCN(Cc4ccccc4F)CC3)c2S(=O)(=O)N1 | . | -1 | 11 | . | 36 | .
Cc1cc(Nc2ccc(Cl)c(C(F)(F)F)c2)cc(=O)n1-c1ccc(Cl)c(C(F)(F)F)c1 | . | . | -1 | . | 5 | .
CCN(CC)c1ccc(-c2sc(Nc3ccccc3)n[n+]2-c2ccc(F)cc2)cc1 | -321 | -6 | 49* | 4 | 24 | -1
O=C(Nc1ccc(Oc2c(F)c(F)c(F)c(F)c2F)cc1)OC1CCN2Cc3ccccc3N=C12 (configuration not stated) | 102* | -4 | . | 9.3* | . | 28
O=C(Nc1ccc(-c2nnc3n2CCCCC3)cc1)c1ccco1 | -7 | 0 | 4 | -2 | -11 | 5
COc1ccc(CN2C(=O)C(CC(=O)NC3CCCCC3)CC(C(=O)N(C(C)C)C(C)C)=C2C)cc1 (configuration not stated) | . | 6 | 1 | 3 | -8 | 12
COC(=O)c1ccccc1NC(=O)CN1C(=O)CSC1=O | 1 | -2 | 7 | 1 | 1 | -3
Cc1c(Br)c([N+](=O)[O-])nn1CC(=O)Nc1ccccn1 | -13 | 4 | 4 | -1 | -2 | 6
N#CC1=C(N)NC(SCc2ccc(Cl)cc2)=C(C#N)C12CCCCC2 | -3 | 0 | 22 | 0 | 62* | 11
Cc1noc(C)c1COc1ccc(C(=O)OCC(=O)N2CC(=O)Nc3ccccc32)cc1 | 13 | 8 | 9 | 2 | 5 | -3
CCN(CC)S(=O)(=O)c1ccc(NC(=O)C2c3ccccc3Oc3ccccc32)cc1 | 0 | -6 | 41* | 0 | 21 | 5
FC(F)(F)c1ccc(N2CCN(Cc3ccc4c(c3)OCO4)CC2)nc1 | 1 | 2 | 1 | 9.2* | -28 | 2
COc1ccc(CCNC(=O)c2cccc(S(=O)(=O)N3CCc4ccccc4C3)c2)cc1 | -4 | 1 | 8 | -2 | 49* | 7

Compound activity: PubChem BioAssay, several laboratories
